# In ChEMBL document CHEMBL4342473, “Lead Optimization of Benzoxazolone Carboxamides as Orally Bioavailable and CNS Penetrant Acid Ceramidase Inhibitors” (J Med Chem, 2020):
# Activity calls are given as the source filed them. The rule behind the calls is not given here.
# Key:
# [1] = Unbound plasma concentration in twitcher mouse model of Krabbe's disease at 30 mg/kg, ip administered once daily for 20 days measured 1 hr post-last dose; type: ADME, organism-based; settings: in vivo
# How it was run: (§1)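 Twitcher mice dosed i.p. once daily for 20 days, sacrificed 1 h after last dose (day 20); drug measured in plasma and brain; unbound levels from unbound fractions (mean of two technical replicates); N = 3 males + 3 females per group.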
# [2] = Toxicity in C57BL/6 mouse assessed as clinical abnormalities at 20 to 120 mg/kg, ip administered for 4 days; type: organism-based; settings: in vivo, 96 h
# [3] = biological target: T1, Acid ceramidase (Homo sapiens) (UniProt Q13510); assay: Inhibition of acid ceramidase in human SH-SY5Y cells assessed as change in intracellular accumulation of SM (d18:1/16:0) up to 10 uM measured after 3 hrs by LC/MS analysis; type: cell-based
# T1 sequence (whole entry): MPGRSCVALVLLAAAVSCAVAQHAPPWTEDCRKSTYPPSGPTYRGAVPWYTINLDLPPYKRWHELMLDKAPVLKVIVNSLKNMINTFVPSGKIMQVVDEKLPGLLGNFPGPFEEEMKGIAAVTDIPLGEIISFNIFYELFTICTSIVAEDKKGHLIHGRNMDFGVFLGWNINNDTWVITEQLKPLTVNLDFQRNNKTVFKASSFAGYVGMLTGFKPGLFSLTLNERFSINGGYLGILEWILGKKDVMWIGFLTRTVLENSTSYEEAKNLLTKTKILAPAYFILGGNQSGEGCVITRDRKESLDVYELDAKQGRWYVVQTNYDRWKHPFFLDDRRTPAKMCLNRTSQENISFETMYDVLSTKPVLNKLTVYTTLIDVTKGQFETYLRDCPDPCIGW
# How it was run: (§2)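 SH-SY5Y neuroblastoma cells exposed 3 h to 1, 2.5, 5 and 10 μM; AC activity by LC/MS-based assay; ceramide species, sphingosine, SM and HexCer (d18:1/16:0) quantified by LC/MS; means ± S.E.M. of at least six determinations, experiment repeated twice.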
# [4] = biological target: T2, Sphingomyelin phosphodiesterase (Homo sapiens) (UniProt P17405); assay: Inhibition of human full length ASM at 1 to 10 uM using HMU-PC as fluorogenic substrate incubated for 45 mins by fluorescence based assay
# T2 sequence (whole entry): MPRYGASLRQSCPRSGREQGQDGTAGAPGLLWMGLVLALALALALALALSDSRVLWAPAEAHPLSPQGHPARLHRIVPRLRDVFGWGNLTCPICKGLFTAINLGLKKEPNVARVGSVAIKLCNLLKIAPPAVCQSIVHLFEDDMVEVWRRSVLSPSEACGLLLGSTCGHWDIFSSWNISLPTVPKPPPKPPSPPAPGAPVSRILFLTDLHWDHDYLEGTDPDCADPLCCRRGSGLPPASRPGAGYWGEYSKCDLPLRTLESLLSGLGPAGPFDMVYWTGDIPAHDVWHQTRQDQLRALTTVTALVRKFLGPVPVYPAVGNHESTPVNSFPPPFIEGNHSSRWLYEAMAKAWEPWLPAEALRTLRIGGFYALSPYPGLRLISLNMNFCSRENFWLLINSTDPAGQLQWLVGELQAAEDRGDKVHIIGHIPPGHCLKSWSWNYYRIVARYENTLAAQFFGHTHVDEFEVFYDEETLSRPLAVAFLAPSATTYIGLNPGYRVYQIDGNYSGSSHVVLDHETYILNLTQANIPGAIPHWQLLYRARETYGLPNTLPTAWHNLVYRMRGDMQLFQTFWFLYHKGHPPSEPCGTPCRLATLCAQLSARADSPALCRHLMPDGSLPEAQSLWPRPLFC
# [5] = biological target: T1, Acid ceramidase (Homo sapiens); assay: Inhibition of acid ceramidase in human SH-SY5Y cells assessed as change in intracellular accumulation of SM (d18:1/16:0) at 10 uM measured up to 6 hrs by LC/MS analysis; type: cell-based
# How it was run: (§3)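 Human neuroblastoma SH-SY5Y cells incubated with compound at 10 μM for 30 min, 1 h, 3 h and 6 h; AC activity by LC/MS-based activity assay; Cer (d18:0/16:0), Cer (d18:1/16:0), sphingosine, SM (d18:1/16:0) and HexCer (d18:1/16:0) quantified by LC/MS.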
# [6] = biological target: T3, Monoglyceride lipase (Homo sapiens) (UniProt Q99685); assay: Inhibition of recombinant human MAGL at 1 to 10 uM using 4-nitrophenylacetate as substrate preincubated for 5 mins followed by substrate addition and measured after 10 mins by colorimetric method
# T3 sequence (whole entry): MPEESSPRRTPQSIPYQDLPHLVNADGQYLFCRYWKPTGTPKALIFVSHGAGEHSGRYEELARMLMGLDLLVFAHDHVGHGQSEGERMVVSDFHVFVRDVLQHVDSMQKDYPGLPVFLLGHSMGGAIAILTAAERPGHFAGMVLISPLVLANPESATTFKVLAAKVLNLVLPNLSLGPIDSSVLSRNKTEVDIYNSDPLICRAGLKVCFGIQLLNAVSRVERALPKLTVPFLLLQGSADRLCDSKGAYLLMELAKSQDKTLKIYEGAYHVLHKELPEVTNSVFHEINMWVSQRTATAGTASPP
# Mus musculus [7] = assay: Neuroprotective activity in ip dosed C57BL/6J/129SvEV mouse model of Gaucher's disease assessed as reduction in GluSph (d18:1) level in brain administered once daily for 14 days measured 1 hr post-last dose by MS analysis; type: functional, organism-based
# How it was run: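 4L;C* mice (neuropathic Gaucher model) given 30 or 90 mg kg–1 i.p. once daily for 14 days from postnatal day 5; killed 1 h after last dose; brain GluSph (d18:1) measured; N = 4–8 per group, mixed sexes.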
# [8] = biological target: T1, Acid ceramidase (Homo sapiens); assay: Inhibition of acid ceramidase in human SH-SY5Y cells assessed as increase in intracellular accumulation of Cer (d18:1/16:0) at 10 uM measured up to 6 hrs by LC/MS analysis; type: cell-based; how it was run: as §3
# [9] = biological target: T1, Acid ceramidase (Homo sapiens); assay: Inhibition of acid ceramidase in human SH-SY5Y cells assessed as increase in intracellular accumulation of Cer (d18:0/16:0) measured after 3 hrs by LC/MS analysis; type: cell-based; how it was run: as §2
# Mus musculus [10] = assay: Neuroprotective activity in ip dosed Twitcher mouse model of Krabbe's disease assessed as reduction in GalSph (d18:1) level in brain administered once daily for 20 days measured 1 hr post-last dose by MS analysis; type: functional, organism-based
# How it was run: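 Twitcher mice dosed i.p. at 30 or 90 mg kg–1 once daily for 20 days from postnatal day 10; sacrificed 1 h after last dose; brain GalSph (d18:1) measured; N = 3 males + 3 females per group.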
# [11] = biological target: T1, Acid ceramidase (Homo sapiens); assay: Inhibition of acid ceramidase in human SH-SY5Y cells assessed as increase in intracellular accumulation of Cer (d18:1/16:0) measured after 3 hrs by LC/MS analysis; type: cell-based; how it was run: as §2
# [12] = Unbound plasma concentration in twitcher mouse model of Krabbe's disease at 90 mg/kg, ip administered once daily for 20 days measured 1 hr post-last dose; type: ADME, organism-based; settings: in vivo; how it was run: as §1
# [13] = biological target: T1, Acid ceramidase (Homo sapiens); assay: Inhibition of acid ceramidase in human SH-SY5Y cells assessed as decrease in sphingosine level measured after 3 hrs by LC/MS analysis; type: cell-based; how it was run: as §2
# [14] = biological target: T1, Acid ceramidase (Homo sapiens); assay: Inhibition of acid ceramidase in human SH-SY5Y cells using N-lauroyl ceramide as substrate measured after 3 hrs by LC/MS analysis; type: cell-based; how it was run: as §2
smiles,measurement,setting,value
CC(C)CNC(=O)n1c(=O)oc2cc(C3CCN(C)CC3)ccc21,Cp(f),[1],110 nM
same,Activity,[2],Non-Toxic
same,inhibition,[3],inactive
same,inhibition,[4],inactive
same,inhibition,[5],inactive
same,inhibition,[6],inactive
same,Activity,Mus musculus [7],Dose-dependent effect
same,inhibition,[8],Active
same,inhibition,[9],Dose-dependent effect
same,Activity,Mus musculus [10],Dose-dependent effect
same,inhibition,[11],Dose-dependent effect
same,Cp(f),[12],520 nM
same,inhibition,[13],Dose-dependent effect
same,inhibition,[14],Dose-dependent effect
